In the EternaBench riboswitch data:

Tested on: MS2 coat protein
Assay: apparent Kd, MS2 coat protein; higher = weaker binding; RNA-MaP array; FMN 200 µM where present
Summary of the method: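 On Illumina sequencing-chip clusters, designs were transcribed by stalled E. coli RNA polymerase and titrated with SNAP-549-labelled MS2 coat protein (0.7 or 1.5 nM, doubling to 3 µM), without and then with constant ligand, in 100 mM Tris-HCl pH 7.5, 80 mM KCl, 4 mM MgCl2, BSA, DTT, yeast tRNA and Tween-20. Apparent Kd is the median of filtered per-cluster curve fits to green signal normalised to red-channel RNA signal and control-cluster median Fmax.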

[1] = designed as: OFF switch for flavin mononucleotide, no ligand
[2] = ligand present: flavin mononucleotide, designed as: OFF switch for flavin mononucleotide
[3] = designed as: ON switch for flavin mononucleotide, no ligand
[4] = ligand present: flavin mononucleotide, designed as: ON switch for flavin mononucleotide

Sequence	apparent Kd [1] [nM]	apparent Kd [2] [nM]	apparent Kd [3] [nM]	apparent Kd [4] [nM]
GGCGGCAAUGAGAAGGGUCACAUGAGGAUCACCCAUGUGCUCUUCGCCGUGACAGGAUAUCAUCGCCGUCAGGUUAGAUUUUUG	7.26	26.1	–	–
UUCCUCUUAACAUGAGGAUCACCCAUGUAUUAUUUGGUAAUUGAGGAUAUAUUUUUAAUGUUUAUAUAGAAGGCAAAUACAGUU	45.7	49.3	–	–
ACGUUUUUUGAGGAUAUGCGAUAUUUUUUUAUCGUAGAAGGCGAUACAUGAGGAUCACCCAUGUUUAUGGGCAU	197	204	–	–
AGUAACAGAGGAUAUACUAUUUUAUGUGUUUAUUAUUUUGAACAUGAGGAUCACCCAUGUAGAAGGCUGAAUAA	27	30.1	–	–
GGAUCGAGUGUGAGGAUAUGCAGGUCCUUGGAUCUGCAGAAGGCACAUGAGGAUCACCCAUGUGGAAACGGUCC	64.2	567	–	–
AGGUAAGAGUUAAUUGUGACGGUGAGAAGGCAAUAGUUUGUGACCGACAUGAGGAUCACCCAUGUUGAGGAUAUCACCACCUAC	9.59	40.1	–	–
UCAUUUAUUACAGGAUAUGUUAGUAUUCAGUUGUUUGGUUAUUACUUAUUUACAGAAGGGUAGAACAUGAGGAUCACCCAUGUA	–	–	407	329
UACGGGAGUGGAGGAUAUGCGUAGUACGCUAGAGCAGAAGGCCACAUGAGGAUCACCCAUGUGUCGUCGAAUGCGAUACGCUGG	17.6	77.3	–	–
GCACAUGGCAUAGGAUAUAGUUCUAUUGUUUAAAUAGGUAGUUGGACUUAACUAGAAGGAUGUUACAUGAGGAUCACCCAUGUU	–	–	11.2	11.3
UUCGGCGCAGGAUAUACAGUUCUGUGUUGAAUCGGCGCGGGACAUGAGGAUCACCCAUGUAGAAGGGUGUUGAA	1160	578	–	–
GUUUUGAUAGGAUAUACAUGAGGAUCACCCAUGUCCCACCCGUUACCUCUGACCCUAUGUAGAAGGAUCGUUUG	34.3	26.4	–	–
GGCCUGUAAGGAUAUUAGUAGUAGUCAGAAAAGACUAUUACUGAGAAGGUACAUGAGGAUCACCCAUGUUGGCC	17.4	20.1	–	–
GUAUGCAAGUAGAAGGACGGAUAUUUUGAAAACGUAGGAUAUACAGAAUCAUAUCCACAUGGAUACAUGAGGAUCACCCAUGUA	12	11.8	–	–
GGAUGACAAAGUCAUCCUUAACGAACAUGAGGAUCACCCAUGUAGGAUAUGCUUCUCAAAGAGAAGCAGAAGGACAUGUGCCUU	33.3	256	–	–
AUCAUGUCAGGAUAUCGUGCAGCUACCGAAAGGUAGCUGCACGAGAAGGGACAUGAGGAUCACCCAUGUAUGAA	221	117	–	–
GUCUCGAUGUAAGGAUAUGCAGUGGAAUACACUGCAGAAGGUACAUGAGGAUCACCCAUGUAACUCUAAUAAUAAUAACGAGAC	12	19.2	–	–
GCAGCACUCUUUAACAUGAGGAUCACCCAUGUCAAAAGACAUGAGGAUAUGCAUCUGAAGAAGAUGCAGAAGGCAUUGUGCUGC	–	–	32.3	6.94
AAAACAUGAGGAUCACCCAUGUAAAGAUCGGUUGAUGAAAGUGAGGAUAUACAAAAUUUUAUGGAGUAGAAGGCACUGGGUACA	–	–	44.6	40.9
UGGUCAUCAUCAGGAUAUUAACGUGGGCUACAUUAAGAAGGGAUAGUGGGAGAGGAUGUGAAACAUGAGGAUCACCCAUGUUGU	–	–	13.3	10.6
GUAGUUAGUAAAGGAUAUUAGUGUGUGUAAUAUUGAGAAGGUUACAUGAGGAUCACCCAUGUGAUCAAUCACUGUUAAGGUUGC	6.6	6.42	–	–
GGACGUCGCAUAAACAUGAGGAUCACCCAUGUAACUAGACAUGAGGAUAUGGAUCCUAAUUGGAUCCAGAAGGUAUGGACGUCC	–	–	298	200

Sequence	apparent Kd [1] [nM]	apparent Kd [2] [nM]	apparent Kd [3] [nM]	apparent Kd [4] [nM]
UUUUUGUCAGGAUAUCGUUAAUUUAAUUGUUUGUAUUAGUUCGAGAAGGGACAUGAGGAUCACCCAUGUAUUUU	41.1	103	–	–
UAUAUGUCAGGAUAUUAAUUAAAAUGGAAUUUAGUUUUAAUUAAGAAGGGACAUGAGGAUCACCCAUGUUCCUC	20.9	128	–	–
UCGUGAAGGACAGGAUAUGGACAUGAGGAUCACCCAUGUACAUGGGAAUGUAUACUGAAUUUGUACUAGAAGGGUUACAUAAAU	29.9	20.6	–	–
GUCCUUUCUGAGGAUAUUAUCCUUUCCGAUUGAUAAGAAGGCAGUACAUGAGGAUCACCCAUGUGGGUUGUCUG	29.8	38.3	–	–
GCGAAUAUGGGUUAGGAUAUGCGCGCAUGUACAUGAGGAUCACCCAUGUUUACGGGCGCCUUUGAGCAGAAGGAGCUAAUCAACGC	–	–	36.5	27.6
AACAUGGUACAGAAGGGCAAUUUAUUUAAUUAUUAUUUAGAACAGCAUUGCAGGAUAUGUUUAACAUGAGGAUCACCCAUGUAC	–	–	70.4	13.8
GUAGCAUACCGAGGAUAUUCAGGGCGUGAAUAAACAUGAGGAUCACCCAUGUGGCGAAAGCCUAGGGAGAAGGCGGAAUGCUAC	–	–	25.9	19.1
AGAACAUGAGGAUCACCCAUGUUAAGGUCGGUAAAUAAGGGUGAGGAUAUGCUUAAAAUAAGGAAGCAGAAGGUGCUUGGUGCA	–	–	183	195
GAUCCACAUGAGGAUCACCCAUGUGAGGAUAUGUCCAUAUUCGGCAAAUCGGAUAUGGACAGAAGGCACACCGG	120	47.4	–	–
AUCCGUCGUGUGAGGAUAUAAGAGUUCAAGGUUGUUUAGAAGGUACAUGAGGAUCACCCAUGUCACCCUGAUUG	14.9	14.9	–	–
UUUGGGUGGCUGGAGGAUAUUCUUGUGGUUACAUGAGGAUCACCCAUGUGUCGCGCGGUGCGCGAGGAGAAGGCUGGCGGCCGUU	–	–	411	128
AUAAAUAAGGCGCACAUGAGGAUCACCCAUGUACGGACUAGCAAGGAUAUCAGCGUCGGGUGCAAUGAGAAGGUGUGUGUCAAG	–	–	45.1	74.4
UUGGUACAAGGAUAUACAUGAGGAUCACCCAUGUUUGGCAUCGCGCGUAUCUCUUCAGGUAGAAGGUGUGUUGA	22.3	26.5	–	–
UGAAACUACGAGAAGGACAUGUGGUCCUUCAGUUACAUGAGGAUCACCCAUGUAGGAUAUCGUAGUUUCAGGAUCGUGAGAUCU	38.5	12.7	–	–
ACAUGAGGAUCACCCAUGUGUGCAUAGGAUAUUGAGGAUUAGGGAUAUUAUUAUGGAUUUGCCCACAAGAAGGAUGAAAGUGUU	–	–	17.8	15.7
UUGGACGUCGUAGGAUAUGUAGGAUUUUCCUACAUGAGGAUCACCCAUGUUGAAAUGGAAGAAGGACAGAAGGACGAUGUCCAU	–	–	139	16.2
AGGUAAACCACAGGAUAUGGCUAGCAUAGCUAGCCAGAAGGGUGGUCGAAACCAUGUAAAUACAUGAGGAUCACCCAUGUAUCC	–	–	566	75.3
GGUGAGCAAGGAUAUACAUGAGGAUCACCCAUGUGAGAUGCGCAGGGCCCGAUGAUAGGUAGAAGGUGCGUCAC	34.5	72.8	–	–
GAGGAAAGGUAGCCCGACGUACCAGCAGAAGGGUGAUCAGACAUGAGGAUCACCCAUGUAGGAACACAGGAUAUGCAUGCACUU	–	–	80	27.8
AAAUACCGGUGAGGAUAUUUUUAAUAGAACUUUAUGAUAUACAUGAGGAUCACCCAUGUUACUUUAAAGAAGGCAUCGGAUAAA	17.5	15.8	–	–
CUAUUUAGUGCCUCAUGUACAUGAGGAUCACCCAUGUUAACUUAGGAUAUAUUUAUAUUGAUAGAGUAGAAGGAAGUACUAUUU	22	18.8	–	–
